Screening results from PubChem BioAssay.
RGS4 block – human RGS4 inhibition | P49798 | HEK293 M3R/RGS4 inducible, Fluo-4 calcium flux; stronger effect = higher value; triggered by carbachol at its EC20 | B-score at 10 µM | hit rate 0.45% among 310,000 | AID 463165;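 active means B-score, a plate-corrected calcium signal, over three deviations above library mean, with baseline fluorescence within five deviations of library mean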;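 further: RGS4 expression induced by doxycycline in cells with stable M3 receptor; B-score is computed from the integrated fluorescence ratio over baseline after carbachol; higher B-score means a larger calcium signal and so more RGS4 inhibition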
Target sequence (P49798 whole entry, looked up): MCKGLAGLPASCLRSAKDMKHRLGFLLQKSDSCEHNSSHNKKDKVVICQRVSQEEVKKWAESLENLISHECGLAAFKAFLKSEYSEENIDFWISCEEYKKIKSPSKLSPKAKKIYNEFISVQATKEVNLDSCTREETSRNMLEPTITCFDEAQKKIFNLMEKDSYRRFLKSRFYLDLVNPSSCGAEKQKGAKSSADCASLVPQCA
MrgX1 agonist – activates human MrgX1 receptor signaling. Q96LB2. hit rate 0.44% among 310,000. MrgX1-HEK293 cells, Fluo-4 calcium fluorescence, agonist mode; stronger effect = higher value. B-score at 10 µM. AID 588627;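 active means calcium response B-score plate-corrected fluorescence ratio at least 3 library SD, with starting fluorescence B-score inside 5 SD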
Target sequence (Q96LB2 whole entry, looked up): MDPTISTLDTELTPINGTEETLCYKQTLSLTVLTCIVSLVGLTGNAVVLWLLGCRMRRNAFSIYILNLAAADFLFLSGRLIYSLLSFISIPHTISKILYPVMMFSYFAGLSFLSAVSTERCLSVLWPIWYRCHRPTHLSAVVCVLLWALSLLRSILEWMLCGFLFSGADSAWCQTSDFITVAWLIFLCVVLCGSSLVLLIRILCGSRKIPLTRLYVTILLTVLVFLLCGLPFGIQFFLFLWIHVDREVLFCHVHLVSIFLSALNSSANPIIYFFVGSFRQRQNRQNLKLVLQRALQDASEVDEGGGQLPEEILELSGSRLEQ
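Assay system: MrgX1-expressing HEK293 cells / Amount: fifteen thousand cells per well / Doses: test compound in the initial addition of three / Timing: cells plated overnight, dye loaded 0.5 h 37 °C, 0.5 h room temperature / Technique: kinetic calcium dye fluorescence, Fluo-4 NW / Control set: positive and negative controls per plate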
RGS4 pot – RGS4 potentiation or activation; HEK293 M3R/inducible RGS4, carbachol calcium flux Fluo4; stronger effect = lower value; B-score at 10 µM; hit rate 0.92% among 310,000;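 active means B-score of the integrated calcium signal more than 4 SD below the library mean, with starting fluorescence not abnormally high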;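 further: negative B-score means reduced calcium response which marks RGS4 activation or potentiation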
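Detection: kinetic calcium fluorescence imaging with Fluo4-AM dye, 2 µM / Material: HEK293 cells with stable M3R and inducible RGS4 / Schedule: recording 10 s baseline at 1 Hz, 100 s post-agonist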
MrgX1 antagonist – antagonists of human MrgX1 receptor | Q96LB2 | hit rate 1.3% among 310,000 | B-score at 10 µM | AID 588676 | MRGX1-HEK293 calcium flux, Fluo-4, BAM8-22 antagonism; stronger effect = lower value;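 active means calcium-response B-score plate-corrected more than 3 library SD below zero, starting fluorescence within 5 deviations, no agonist response on first addition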;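 further: peak minus trough fluorescence over baseline after final BAM8-22 challenge near maximal dose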
MrgX1 allo act – human MrgX1 positive allosteric modulation, primary screen; Q96LB2; hit rate 0.63% among 310,000; B-score at 10 µM; MrgX1-HEK293, Fluo-4 calcium flux, FDSS; stronger effect = higher value; AID 588675;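 active means plate-corrected calcium response at least 3 library SD above typical, normal starting fluorescence, not activating the receptor alone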;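 further: compound read alongside a low EC10 to EC30 dose of BAM8-22 agonist; peak minus trough fluorescence over baseline measured at the second addition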
RGS4 inh valid – RGS4 inhibitor validation; shares compounds with RGS4 block; HEK293 M3R/RGS4, carbachol calcium Fluo-4 fluorescence; carbachol added at its EC20; 0 = buffer wells, 100 = carbachol control; calcium response, % at 10 µM; hit rate 65% among 1,700; AID 492999;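 active means duplicate-averaged calcium response above the buffer-only control mean plus 5 SD of those controls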;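 further: integrated fluorescence ratio F max minus min over baseline F0; higher response in RGS4-induced cells means RGS4 inhibition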
M3R Ca ctr – non-induced cell nonspecific activity of RGS4 inhibitors; shares compounds with RGS4 block; HEK293 M3R non-induced, carbachol calcium Fluo-4; submaximal (EC20) carbachol stimulus; buffer wells 0%, carbachol control wells 100%; activity (percent), % at 10 µM; hit rate 20% among 1,900; AID 493000; call rule not given here;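 further: RGS4 induction absent so cells express M3R without RGS4; higher means more calcium signal and flags a non-specific hit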
M3R basal Ca ctr – second RGS4 inhibitor counter-screen in uninduced cells lacking carbachol | shares compounds with RGS4 block | AID 493001 | hit rate 22% among 1,900 | calcium response (agonist-mode artifact), % at 10 µM | HEK293 M3R/RGS4 non-induced, Fluo-4 calcium, no carbachol; normalised: buffer wells 0%, carbachol wells 100%;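 active means duplicate-averaged calcium rise in uninduced cells above buffer wells' mean plus 5 SD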
* marks the source's active call; other numbers are inactive results; i = inactive; nt = not tested or not shown. Shown are actives, neighbours in structure and some others; about 3.5% of the full set was active somewhere.

SMILES	RGS4 block	MrgX1 agonist	RGS4 pot	MrgX1 antagonist	MrgX1 allo act	RGS4 inh valid	M3R Ca ctr	M3R basal Ca ctr
Cc1c(Cc2ccccc2)c(=O)oc2cc(O)cc(O)c12	5.5*	i	i	i	i	10%*	i	i
O=C(NCCN1C(=O)S/C(=C\c2ccc(Cl)c(Cl)c2)C1=O)C1COc2ccccc2O1 (stereo not drawn)	4.9*	i	i	i	i	8.0%*	i	i
CCCN(Cc1nc(-c2ccc(Cl)cc2)no1)CC1CCCO1 (stereo not drawn)	i	i	i	i	i	nt	nt	nt
CCOC(=O)C1CCN(CC(=O)c2c(C)n(C)c3ccc(OC)cc23)CC1	4.9*	i	i	i	i	13%*	i	i
N#CC(C(=O)NC1CC1)c1nc2ccccc2nc1N1CCCC1 (stereo not drawn)	i	i	i	i	i	nt	nt	nt
CCn1nc(NC(=O)c2ccccc2)c2cc3cccc(C)c3nc21	i	i	i	i	i	nt	nt	nt
COc1ccc(Cl)cc1NC(=O)CN(C)C(=O)C1CC(=O)N(Cc2ccc(C)cc2)C1 (stereo not drawn)	i	i	i	i	i	nt	nt	nt
O=C(NCc1ccccc1F)C(=O)NCC1CCCN1S(=O)(=O)c1cccs1 (stereo not drawn)	i	i	i	i	i	nt	nt	nt
Cc1cc(Cl)n2c(nc3ccccc32)c1C#N	11*	nt	i	nt	nt	31%*	i	10%*
COC(=O)Nc1cccn(Cc2c(Cl)cccc2Cl)c1=O	8.4*	i	i	i	i	6.5%*	i	i
CN(C)/C=C/c1[nH]c(=O)[nH]c(=O)c1[N+](=O)[O-]	i	i	i	i	i	nt	nt	nt
O=C(O)CSc1nc(-c2ccccc2)nc2c1oc1ccccc12	i	i	i	i	i	i	i	i
O=C(O)CC(=O)Nc1ccccc1	i	i	i	i	i	nt	nt	nt
CC(=O)Oc1ccc2ccccc2c1C(NC(=O)Cc1ccccc1)c1ccc(Cl)cc1 (stereo not drawn)	i	i	i	-5.9*	i	nt	i	i
CC(C)Cc1nnc(NC(=O)c2cc(-c3ccncc3)nc3ccccc23)s1	i	i	i	i	i	nt	i	i
Cc1cc(S(=O)(=O)Nc2ccc3cn[nH]c3c2)c(C)cc1Cl	15*	i	i	i	i	30%*	i	i
CCOc1cc(/C=C\[N+](=O)[O-])ccc1OCC(=O)N1CCOCC1	28*	i	i	i	i	43%*	32%*	12%*
O=C(/C=C/c1ccc([N+](=O)[O-])cc1)c1cccnc1	18*	i	i	i	i	39%*	52%*	i
Cc1nc2c(C#N)cnn2c2c1CCN(Cc1ccccc1)N2C	i	i	i	i	i	nt	nt	nt
CCOC(=O)C1=C(c2ccccc2)NC(N)=NC1c1ccc(OCc2ccc(Cl)cc2)c(OC)c1 (stereo not drawn)	8.9*	i	i	i	i	32%*	i	34%*
O=Cc1c(Cl)nc2ccccn2c1=O	4.8*	i	i	i	i	22%*	i	i
CCC1S/C(=N/N=C/c2cccs2)NC1=O (stereo not drawn)	i	i	i	i	i	nt	i	i
N#CCCNc1ccc(OCCC#N)cc1	i	i	i	i	i	nt	nt	nt
CC(=Nc1ccc(Br)cc1)c1sc2ccccc2c1O	i	i	i	i	i	nt	nt	nt
COc1cc(/C=C2/C(=O)ON=C2c2ccccc2)ccc1O	11*	28*	i	i	i	38%*	i	97%*
SMILES	RGS4 block	MrgX1 agonist	RGS4 pot	MrgX1 antagonist	MrgX1 allo act	RGS4 inh valid	M3R Ca ctr	M3R basal Ca ctr
CCCCn1c(/N=C/c2ccc(N(C)C)cc2)nc2ccccc21	i	i	i	i	i	nt	nt	nt
CC(=O)OCCCNc1cc(Sc2nc3ccccc3s2)c2nonc2c1[N+](=O)[O-]	4.7*	i	i	i	i	i	i	113%*
O=C(NCc1ccco1)C1CCCN(S(=O)(=O)Cc2ccccc2)C1 (stereo not drawn)	i	i	i	i	i	nt	nt	nt
Nc1nn2cc(-c3ccccc3)nc2c2ccccc12	i	i	i	i	i	nt	i	i
COc1ccc(OC)c(C2CC(c3c(-c4ccccc4)c4cc(Cl)ccc4[nH]c3=O)=NN2S(C)(=O)=O)c1 (stereo not drawn)	i	i	i	i	i	nt	49%*	36%*
Cc1cc(/C=C2\C(=N)N3C(SCc4ccccc4)=NSC3=NC2=O)c(C)n1Cc1ccccc1	i	i	i	i	i	nt	nt	nt
CCc1ccc(N2CC(C(=O)N/N=C/c3cc([N+](=O)[O-])ccc3O)CC2=O)cc1 (stereo not drawn)	i	i	i	i	i	nt	57%*	i
CCOC(=O)c1c(-c2ccccc2)csc1NC(=O)CSc1nc(C)cc(C)n1	i	i	i	i	i	i	i	i
CCOC(=O)c1c(-c2ccc(C)o2)csc1NC(=O)CSc1nnnn1-c1ccccc1	9.9*	i	i	i	i	i	i	i
CCOc1ccc(/C(O)=C2/C(=O)C(=O)N(c3nc(C)c(C)s3)C2c2ccco2)cc1 (stereo not drawn)	i	i	i	i	i	nt	i	i
CCOc1ccc(OC(=O)c2cccnc2)cc1	i	i	i	i	i	nt	nt	nt
CCOC(=O)[C@@H]1[C@H]2COc3ccccc3[C@@H]2N2C(=O)N(c3ccccc3)C(=O)[C@]12C	i	i	i	i	i	i	i	i
Cc1ccc(-c2csc(Nc3ccccn3)n2)cc1	9.1*	i	i	i	i	i	i	i
CCOc1cccc(-c2c(C(=O)N/N=C/c3sccc3C)nnn2-c2nonc2N)c1	i	i	i	i	i	nt	i	i
CSc1ccccc1OCc1cc(C(=O)NCCC2CCCCO2)no1 (stereo not drawn)	11*	i	i	i	i	i	i	i
